# Source: ChEMBL document CHEMBL1131235, “(R)-(+)-2-[[[3-(Morpholinomethyl)-2H-chromen-8-yl]oxy]methyl] morpholine methanesulfonate: a new selective rat 5-hydroxytryptamine1B receptor antagonist” (J Med Chem, 1998)
# What was measured:
# [1] = biological target: T1, 5-hydroxytryptamine receptor 1A (Rattus norvegicus, UniProt P19327); assay: Binding affinity against 5-hydroxytryptamine 1A receptor from rat hippocampus using [3H]8-OH-DPAT as the radioligand.; assay type: tissue-based
# T1 sequence (P19327 whole entry): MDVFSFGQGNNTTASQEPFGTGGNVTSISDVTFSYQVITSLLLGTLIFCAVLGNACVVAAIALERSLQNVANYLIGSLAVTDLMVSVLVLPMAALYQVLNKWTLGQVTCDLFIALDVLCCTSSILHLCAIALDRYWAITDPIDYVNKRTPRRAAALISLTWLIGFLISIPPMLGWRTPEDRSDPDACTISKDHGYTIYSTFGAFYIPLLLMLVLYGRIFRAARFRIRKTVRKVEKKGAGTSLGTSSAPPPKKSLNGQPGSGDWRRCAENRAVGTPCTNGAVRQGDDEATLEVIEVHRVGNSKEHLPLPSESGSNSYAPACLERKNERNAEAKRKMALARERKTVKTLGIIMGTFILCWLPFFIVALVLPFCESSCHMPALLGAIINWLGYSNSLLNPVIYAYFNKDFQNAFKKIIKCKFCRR
# Procedure, shortened: (§1)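 Binding by the Jackson et al. method. 5-HT1A used [3H]OH-DPAT on rat hippocampus. α1 used [3H]prazosin, α2 [3H]RX821002 and β [3H]dihydroalprenolol, all on rat cortex. D1 used [3H]SCH-23390 on rat striatum. D2 used [3H]raclopride on LtkhD2A cell membranes.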
# [2] = biological target: 5-hydroxytryptamine receptor 1B (Rattus norvegicus, UniProt P28564); assay: Binding affinity against 5-hydroxytryptamine 1B receptor in membranes of Rat cerebral cortex; assay type: tissue-based
# Procedure, shortened: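 Rat cerebral cortical membranes labelled with [125I]iodocyanopindolol in the presence of 60 μM isoproterenol to block β-adrenoceptor binding. Nonspecific binding was defined with 10 μM 5-HT.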
# [3] = biological target: T2, 5-hydroxytryptamine receptor 2C (Rattus norvegicus, UniProt P08909); assay: Binding affinity against 5-hydroxytryptamine 2C receptor from rat cortex using [3H]mesulergine as the radioligand.; assay type: tissue-based
# T2 sequence (P08909 whole entry): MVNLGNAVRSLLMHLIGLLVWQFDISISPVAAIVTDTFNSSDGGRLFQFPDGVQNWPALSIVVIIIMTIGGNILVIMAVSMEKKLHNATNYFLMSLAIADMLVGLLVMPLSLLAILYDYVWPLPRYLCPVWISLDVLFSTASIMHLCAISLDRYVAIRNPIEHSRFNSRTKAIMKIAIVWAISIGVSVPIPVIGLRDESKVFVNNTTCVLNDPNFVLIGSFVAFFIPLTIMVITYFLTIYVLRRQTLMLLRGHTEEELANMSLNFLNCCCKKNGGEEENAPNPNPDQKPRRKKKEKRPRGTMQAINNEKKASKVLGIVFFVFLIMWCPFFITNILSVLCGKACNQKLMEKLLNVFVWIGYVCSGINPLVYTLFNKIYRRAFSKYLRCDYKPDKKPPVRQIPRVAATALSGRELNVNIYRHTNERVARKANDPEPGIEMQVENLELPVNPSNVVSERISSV
# Procedure, shortened: (§2)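 Binding by the Johansson et al. method. 5-HT2A used [3H]ketanserin and 5-HT2C used [3H]mesulergine, both on rat cortex. 5-HT6 and 5-HT7 used [3H]-5-HT on CHO cell membranes expressing the rat receptors.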
# [4] = biological target: 5-hydroxytryptamine receptor 2A (Rattus norvegicus, UniProt P14842); assay: Binding affinity against 5-hydroxytryptamine 2A receptor from rat cortex using [3H]ketanserin as the radioligand.; procedure, shortened: as §2
# [5] = biological target: T3, Adrenergic receptor alpha-2 (Rattus norvegicus, UniProt P22086+P19328+P22909); assay: Binding affinity against Alpha-2 adrenergic receptor in rat cortex using [3H]RX-821002 as the radioligand.; assay type: tissue-based, Brain; procedure, shortened: as §1
# T3 sequence (P22086 whole entry): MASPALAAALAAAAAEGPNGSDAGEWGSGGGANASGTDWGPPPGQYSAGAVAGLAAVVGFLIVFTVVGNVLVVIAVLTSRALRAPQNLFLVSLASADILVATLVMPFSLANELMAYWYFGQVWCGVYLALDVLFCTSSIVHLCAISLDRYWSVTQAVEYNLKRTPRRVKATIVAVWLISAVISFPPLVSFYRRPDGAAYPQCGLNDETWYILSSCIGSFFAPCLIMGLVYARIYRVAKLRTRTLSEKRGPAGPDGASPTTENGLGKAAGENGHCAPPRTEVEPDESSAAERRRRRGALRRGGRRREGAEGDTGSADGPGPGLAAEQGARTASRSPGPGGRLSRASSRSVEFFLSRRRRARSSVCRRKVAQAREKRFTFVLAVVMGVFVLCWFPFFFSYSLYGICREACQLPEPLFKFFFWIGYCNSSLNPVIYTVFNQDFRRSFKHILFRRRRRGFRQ
# T3 sequence (P19328 whole entry): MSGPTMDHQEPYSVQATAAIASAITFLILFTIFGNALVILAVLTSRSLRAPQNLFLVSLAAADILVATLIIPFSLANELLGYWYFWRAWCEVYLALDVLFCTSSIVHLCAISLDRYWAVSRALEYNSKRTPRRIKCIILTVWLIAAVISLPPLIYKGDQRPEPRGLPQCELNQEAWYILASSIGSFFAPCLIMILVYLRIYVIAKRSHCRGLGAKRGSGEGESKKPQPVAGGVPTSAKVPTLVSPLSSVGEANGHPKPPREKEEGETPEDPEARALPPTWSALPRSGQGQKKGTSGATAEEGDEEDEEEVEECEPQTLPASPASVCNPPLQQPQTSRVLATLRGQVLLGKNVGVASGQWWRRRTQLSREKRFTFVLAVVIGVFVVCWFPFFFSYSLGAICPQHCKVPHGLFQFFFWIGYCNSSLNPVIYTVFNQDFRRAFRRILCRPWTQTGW
# T3 sequence (P22909 whole entry): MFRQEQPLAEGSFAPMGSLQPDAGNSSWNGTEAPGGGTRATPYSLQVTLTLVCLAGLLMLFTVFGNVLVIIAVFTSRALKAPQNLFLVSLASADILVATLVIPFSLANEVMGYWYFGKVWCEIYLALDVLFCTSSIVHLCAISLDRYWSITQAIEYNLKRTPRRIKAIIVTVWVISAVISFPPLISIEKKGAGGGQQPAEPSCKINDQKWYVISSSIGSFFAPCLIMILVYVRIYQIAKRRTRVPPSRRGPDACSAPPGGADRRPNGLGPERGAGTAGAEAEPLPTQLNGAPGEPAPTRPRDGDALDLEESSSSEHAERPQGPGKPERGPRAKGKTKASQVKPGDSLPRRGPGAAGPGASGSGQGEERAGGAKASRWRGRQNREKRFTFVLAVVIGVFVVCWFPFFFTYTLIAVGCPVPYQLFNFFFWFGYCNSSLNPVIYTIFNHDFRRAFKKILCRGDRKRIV
# Adrenergic receptor beta = Adrenergic receptor beta (Rattus norvegicus, UniProt P18090+P10608+P26255); assay: Binding affinity against Beta adrenergic receptor in rat cortex using [3H]dihydroalprenolol as the radioligand.; procedure, shortened: as §1
# D(2) dopamine receptor = D(2) dopamine receptor (Homo sapiens, UniProt P14416); assay: Binding affinity against Dopamine receptor D2 from cell LtkhD2A membranes using [3H]raclopride as the radioligand.; procedure, shortened: as §1
# D(1A) dopamine receptor = D(1A) dopamine receptor (Rattus norvegicus, UniProt P18901); assay: Binding affinity against Dopamine receptor D1 in rat striatum using [3H]-SCH- 23390 as the radioligand.; assay type: tissue-based; procedure, shortened: as §1
# D(1A) dopamine receptor, sequence (P18901 whole entry): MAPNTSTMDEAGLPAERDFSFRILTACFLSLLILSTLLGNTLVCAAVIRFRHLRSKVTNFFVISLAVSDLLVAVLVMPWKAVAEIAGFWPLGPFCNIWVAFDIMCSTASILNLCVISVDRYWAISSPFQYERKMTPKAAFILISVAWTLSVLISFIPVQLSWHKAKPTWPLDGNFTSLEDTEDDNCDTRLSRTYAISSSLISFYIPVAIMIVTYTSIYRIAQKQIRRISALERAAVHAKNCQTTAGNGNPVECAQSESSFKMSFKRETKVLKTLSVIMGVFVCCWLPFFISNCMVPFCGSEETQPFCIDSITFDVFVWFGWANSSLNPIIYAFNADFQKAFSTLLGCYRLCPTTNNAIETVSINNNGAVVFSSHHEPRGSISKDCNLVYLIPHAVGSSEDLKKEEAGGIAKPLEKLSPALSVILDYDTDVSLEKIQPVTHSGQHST
# 5-hydroxytryptamine receptor 2A, sequence (P14842 whole entry): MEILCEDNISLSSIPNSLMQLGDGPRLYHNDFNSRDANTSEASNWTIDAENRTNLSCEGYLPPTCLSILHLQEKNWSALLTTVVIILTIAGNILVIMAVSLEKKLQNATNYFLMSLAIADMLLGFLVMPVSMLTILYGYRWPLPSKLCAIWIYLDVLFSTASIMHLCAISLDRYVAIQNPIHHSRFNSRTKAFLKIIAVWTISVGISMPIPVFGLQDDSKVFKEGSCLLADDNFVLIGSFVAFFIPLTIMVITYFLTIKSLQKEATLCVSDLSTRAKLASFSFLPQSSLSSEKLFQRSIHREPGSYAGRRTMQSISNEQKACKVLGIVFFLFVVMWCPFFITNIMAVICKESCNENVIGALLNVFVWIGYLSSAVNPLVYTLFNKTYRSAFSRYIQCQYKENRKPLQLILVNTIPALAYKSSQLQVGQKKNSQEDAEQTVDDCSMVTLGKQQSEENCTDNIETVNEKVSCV
# 5-hydroxytryptamine receptor 1B, sequence (P28564 whole entry): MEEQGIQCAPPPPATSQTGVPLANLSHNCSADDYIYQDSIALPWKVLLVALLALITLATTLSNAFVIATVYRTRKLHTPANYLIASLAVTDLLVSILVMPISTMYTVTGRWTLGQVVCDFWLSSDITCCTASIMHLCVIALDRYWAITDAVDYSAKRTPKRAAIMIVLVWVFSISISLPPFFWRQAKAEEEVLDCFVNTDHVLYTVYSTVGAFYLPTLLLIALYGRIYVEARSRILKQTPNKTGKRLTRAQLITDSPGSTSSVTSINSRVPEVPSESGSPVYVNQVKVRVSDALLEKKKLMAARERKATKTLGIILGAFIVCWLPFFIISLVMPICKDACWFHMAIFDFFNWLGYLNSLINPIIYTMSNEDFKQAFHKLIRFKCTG
# D(2) dopamine receptor, sequence (P14416 whole entry): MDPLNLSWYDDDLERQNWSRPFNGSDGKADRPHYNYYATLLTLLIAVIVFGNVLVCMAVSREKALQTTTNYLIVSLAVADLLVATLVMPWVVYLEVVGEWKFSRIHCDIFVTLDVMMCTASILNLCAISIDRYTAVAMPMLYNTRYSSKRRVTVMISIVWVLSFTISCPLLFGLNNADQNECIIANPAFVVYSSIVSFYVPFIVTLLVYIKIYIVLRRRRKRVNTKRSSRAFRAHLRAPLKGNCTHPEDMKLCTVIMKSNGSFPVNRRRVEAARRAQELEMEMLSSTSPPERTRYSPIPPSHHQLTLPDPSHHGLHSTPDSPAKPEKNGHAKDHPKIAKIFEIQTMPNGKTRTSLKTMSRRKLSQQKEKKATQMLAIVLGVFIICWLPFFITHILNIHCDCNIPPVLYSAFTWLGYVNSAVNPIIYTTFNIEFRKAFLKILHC
Ki [1],Ki [2],Ki [3],Ki [4],Ki [5],Ki (Adrenergic receptor beta),Ki (D(2) dopamine receptor),Ki (D(1A) dopamine receptor),Structure (SMILES)
> 10 µM,0.275 µM,> 10 µM,> 10 µM,> 10 µM,10 µM,> 10 µM,> 10 µM,C1=C(CN2CCOCC2)COc2c1cccc2OC[C@@H]1CNCCO1.Cl
> 10 µM,0.047 µM,> 10 µM,> 10 µM,> 10 µM,> 10 µM,> 10 µM,> 10 µM,C1=C(CN2CCOCC2)COc2c1cccc2OC[C@H]1CNCCO1.CS(=O)(=O)O
